Consider 37 sequences from the array DNA melting data of Ke et al. (doi:10.1101/2024.01.08.574731).

Data set [1] can be described thus: folding enthalpy; higher = less favourable; fluorescence melt of hairpins on a sequencing array, two-state fit. To be noted: sodium 0.088 M. A digest of the protocol:
(§1)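 Bootstrapped two-state fits yielded melting temperature and folding enthalpy for library hairpins. Cy3 fluorescence, with annealed Cy3 and quencher oligos, was imaged on a sequenced MiSeq flow cell in 50 mM Na-HEPES pH 8.0, 25 mM NaCl in 2.5 °C steps up to 60 °C, and normalised to pre-quench Cy3 and to control constructs. Four replicates were combined by inverse variance, and fitted temperatures were raised by 9.35 °C to match UV melts.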

The nature of data set [2]: melting temperature; fluorescence melt of hairpins on a sequencing array, two-state fit, raised by 9.35 °C to match UV melts. To be noted: sodium 0.088 M. A digest of the protocol: as §1

In the case of GGTAGCGAAAGCTTAACC ((((((....)))..))), the folding enthalpy in data set [1] is -16.7 kcal/mol. The Tm in data set [2] worked out at 38.1 °C.

As to GCACCCGAAAGGGAATGC ((((((....)))..))), the folding enthalpy in data set [1] is -20.1 kcal/mol. Also, the Tm in data set [2] was 45.3 °C.

GACAGTGGAAACACTGTC (((((((....))))))): the folding enthalpy in data set [1] was -39.5 kcal/mol. Further, the Tm in data set [2] was determined as 60.8 °C.

For GATCGCAGCTGCGATC ((((((....)))))), the folding enthalpy in data set [1] was -41 kcal/mol. The Tm in data set [2] worked out at 69.3 °C.

In the case of GTAGAGGCGAAAGCCTAC (((..(((....)))))), the folding enthalpy in data set [1] is -8.81 kcal/mol. In addition, the Tm in data set [2] is 38 °C.

In the case of CGATCCCGGAAACGGTCG (((..(((....)))))), the folding enthalpy in data set [1] was -19.9 kcal/mol. In addition, the Tm in data set [2] worked out at 30.7 °C.

For GCCAACGAAAGTTCCGGC ((((((....)))..))), the folding enthalpy in data set [1] is -20.6 kcal/mol. Besides, the Tm in data set [2] was 36.3 °C.

For the sequence GTTATCCGAAAGGAGAAC (((.(((....))).))), the folding enthalpy in data set [1] was -37.4 kcal/mol. Also, the Tm in data set [2] turned out to be 51.1 °C.

With GGGACGGGAAACCGCCCC (((.(((....))).))), the folding enthalpy in data set [1] was -44.1 kcal/mol. In data set [2], the Tm is 57.3 °C.

Consider GAGCATGAAAATGCTC ((((((....)))))), for which, in data set [1], the folding enthalpy was -33 kcal/mol. Also, the Tm in data set [2] came out at 63.2 °C.

As to GCGCAACCGAAAGGTCGC (((..(((....)))))), the folding enthalpy in data set [1] is -23.9 kcal/mol. Moreover, in data set [2], the Tm came to 55 °C.

Consider GTATGCCCGAAAGGGTAC (((..(((....)))))), for which, in data set [1], the folding enthalpy is -8.06 kcal/mol. In addition, in data set [2], the Tm was 31.2 °C.

In the case of GCAATTGCGAAAGCATGC (((..(((....)))))), the folding enthalpy in data set [1] is -14.9 kcal/mol. For the same sequence, the Tm in data set [2] was determined as 40.2 °C.

Turning to GATCAGAACGCTGATC ((((((....)))))), in data set [1], the folding enthalpy was -29.5 kcal/mol. Besides, in data set [2], the Tm is 47.3 °C.

Take GCCGCGACGAAAGTCGGC (((..(((....)))))): the folding enthalpy in data set [1] was -9.47 kcal/mol. Besides, in data set [2], the Tm was 62.4 °C.

For GAGCCACCGAAAGGTCTC (((..(((....)))))), the folding enthalpy in data set [1] was -12.2 kcal/mol. Also, the Tm in data set [2] was found to be 29.7 °C.

GAGTCCGAAAGGAAGCTC ((((((....)))..))): the folding enthalpy in data set [1] is -17.6 kcal/mol. Also, the Tm in data set [2] is 37.4 °C.

As to GAGGGGGGAAACTCCCTC (((((.(....).))))), in data set [1], the folding enthalpy is -34.3 kcal/mol. In data set [2], the Tm was determined as 53.2 °C.

As for GTGAGGAAACTCAC (((((....))))), the folding enthalpy in data set [1] is -24.5 kcal/mol. Further, in data set [2], the Tm was determined as 51.9 °C.

For the sequence CGCGACGGAAACGTGCG (((.(((....)))))), the folding enthalpy in data set [1] was -28.3 kcal/mol. Moreover, the Tm in data set [2] amounted to 55.3 °C.

In the case of GCACCGTCGAAAGACTGC (((..(((....)))))), in data set [1], the folding enthalpy is -17.7 kcal/mol. The Tm in data set [2] is 35.9 °C.

As for GCCAAGGGAAACCTCGGC (((.(((....))).))), in data set [1], the folding enthalpy is -29.2 kcal/mol. Moreover, the Tm in data set [2] was 46 °C.

As to GCAGAAGGAAACTTCTGC (((((((....))))))), in data set [1], the folding enthalpy was -44.4 kcal/mol. Further, the Tm in data set [2] was 60.7 °C.

For the sequence GCCGTCGAAAGACGAGGC ((((((....)))..))), the folding enthalpy in data set [1] was -17.8 kcal/mol. Also, the Tm in data set [2] turned out to be 55.5 °C.

For the sequence GATCATCGCATGATC ((((((...)))))), the folding enthalpy in data set [1] is -31.4 kcal/mol. In addition, in data set [2], the Tm amounted to 49.6 °C.

Turning to GATCCAATGTTGGATC ((((((....)))))), in data set [1], the folding enthalpy was -35 kcal/mol. For the same sequence, in data set [2], the Tm came to 52.6 °C.

With GATCCCGTGTGGGATC ((((((....)))))), in data set [1], the folding enthalpy was -33.9 kcal/mol. The Tm in data set [2] is 63.9 °C.

For GTCAGCGAAAGCTAGGAC ((((((....)))..))), the folding enthalpy in data set [1] is -14.1 kcal/mol. The Tm in data set [2] was found to be 40 °C.

Consider GGACCCGGAAACGGGTTC (.(((((....))))).), for which, in data set [1], the folding enthalpy was -25.6 kcal/mol. The Tm in data set [2] came to 59.4 °C.

Regarding GCAGTTACGAAAGTATGC (((..(((....)))))), the folding enthalpy in data set [1] was -21.6 kcal/mol. Also, the Tm in data set [2] turned out to be 33.9 °C.

For the sequence GCTCTGGGAAACTAGAGC (((((.(....).))))), the folding enthalpy in data set [1] was -51 kcal/mol. In data set [2], the Tm turned out to be 49.7 °C.

Regarding GATCAGCCGTCTGATC ((((((....)))))), the folding enthalpy in data set [1] is -43.6 kcal/mol. Moreover, the Tm in data set [2] was 51.6 °C.

For GCCAACGAAAGTTTGGC ((((((....))).))), in data set [1], the folding enthalpy is -34.1 kcal/mol. Also, in data set [2], the Tm worked out at 54.6 °C.

Turning to GTTCTCCCGAAAGGGAAC (((..(((....)))))), the folding enthalpy in data set [1] was -9.91 kcal/mol. Also, the Tm in data set [2] was found to be 30.6 °C.

For GTCCGTCGAAAGACCGAC (((.(((....))).))), in data set [1], the folding enthalpy is -21.5 kcal/mol. Also, the Tm in data set [2] came to 42.8 °C.

In the case of GCATGGCGAAAGCCTTGC (((.(((....))).))), in data set [1], the folding enthalpy was -35.4 kcal/mol. In data set [2], the Tm came to 60.8 °C.

In the case of GATTCACGAAAGTGTATC (((.(((....))).))), the folding enthalpy in data set [1] is -25.9 kcal/mol. Further, in data set [2], the Tm stood at 42.7 °C.
